The list is not random: actives were taken first. Their share in the collection is about 1.8%.
M5 PAM – human M5 muscarinic receptor positive allosteric modulators, primary screen, CHO-K1 cells, Fluo-8 calcium fluorescence; Muscarinic acetylcholine receptor M5 (Homo sapiens), P08912; CHO-K1 hM5, ACh EC20 PAM; 0% = ACh EC20, 100% = ACh EC100; activation, % at 3 µM; 360,000 compounds, 0.3% hits;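 active = activation above the run cutoff, the mean activation of all test compounds plus 3 SD, cut at about 18% in these data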
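System: CHO-K1 cell line with stable human muscarinic M5 receptor expression | Also added: EC20 acetylcholine as agonist stimulus | Compound: One concentration, 3 µM final (nominal) | Timing: Fluo-8 loading 80 min at 37 °C plus 30 min room temperature | Measured by: Fluo-8 calcium dye fluorescence, kinetic read | Read-out basis: % activation, ACh-normalized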
M4 PAM – human M4 muscarinic receptor positive allosteric modulators, primary screen, CHO-K1 cells, Fluo-8 calcium fluorescence; CHO-K1 hM4/Gqi5, ACh EC20; 0% = ACh EC20, 100% = maximal ACh; activation, % at 3 µM; 360,000 compounds, 0.4% hits; AID 624126, 2012;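 active = activation above its plate's cutoff, the mean activation of sample wells plus 3 SD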
Target sequence (P08173 whole entry, looked up): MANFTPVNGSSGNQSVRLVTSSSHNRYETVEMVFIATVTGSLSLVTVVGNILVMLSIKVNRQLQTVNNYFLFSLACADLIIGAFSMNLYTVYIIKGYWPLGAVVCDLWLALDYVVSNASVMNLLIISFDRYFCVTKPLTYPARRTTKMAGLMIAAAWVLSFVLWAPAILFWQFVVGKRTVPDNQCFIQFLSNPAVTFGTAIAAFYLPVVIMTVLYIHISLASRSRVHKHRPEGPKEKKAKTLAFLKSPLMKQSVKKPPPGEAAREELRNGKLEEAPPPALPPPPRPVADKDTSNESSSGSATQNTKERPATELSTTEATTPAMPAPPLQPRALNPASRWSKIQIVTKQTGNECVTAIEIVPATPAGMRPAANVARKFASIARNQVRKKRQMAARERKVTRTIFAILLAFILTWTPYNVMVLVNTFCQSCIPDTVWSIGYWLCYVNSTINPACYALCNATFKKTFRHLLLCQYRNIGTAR
M5 antag – human M5 muscarinic receptor antagonists, primary screen, CHO cells, Fluo-8 calcium fluorescence | Muscarinic acetylcholine receptor M5 (Homo sapiens), P08912 | CHO-hM5 cells, ACh EC80 | inhibition, % at 3 µM | 360,000 compounds, 0.59% hits | AID 624040, 2012;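 active = inhibition above a per-plate cutoff, the mean of that plate's test compounds plus 3 SD, cut at about 27% in these data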;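 note: 0% = acetylcholine EC80 with DMSO and 100% = DMSO without agonist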
M4 ag – human M4 muscarinic receptor agonists, primary screen, CHO-K1 cells, Fluo-8 calcium fluorescence; Muscarinic acetylcholine receptor M4 (Homo sapiens), P08173; CHO-K1 hM4/Gqi5; vehicle 0%, full acetylcholine response 100%; activation, % at 3 µM; 360,000 compounds, 0.14% hits;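 active = activation above the run mean over all test wells plus 3 SD, cut at about 32% in these data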;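 note: peak over basal fluorescence ratio per well then scaled between controls; 0% = DMSO wells and 100% = acetylcholine at EC100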
M5 ag – human M5 muscarinic receptor agonists, primary screen, CHO-K1 cells, Fluo-8 calcium fluorescence; Muscarinic acetylcholine receptor M5 (Homo sapiens), P08912; CHO-K1 hM5 cells; 0% DMSO wells, 100% maximal acetylcholine response; activation, % at 3 µM; 360,000 compounds, 0.19% hits;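 active = activation above the run's mean over test compounds plus 3 SD, cut at about 23% in these data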;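 note: signal is peak over basal fluorescence ratio across the kinetic read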
CHRM4 antagonist – human M4 muscarinic receptor antagonists, primary screen, CHO cells, Fluo-8 calcium fluorescence | CHO-hM4 cells, ACh EC80 | 360,000 compounds, 0.73% hits | AID 624125, 2012 | inhibition, % at 3 µM | Muscarinic acetylcholine receptor M4 (Homo sapiens), P08173;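 active = inhibition above its plate's cutoff, the mean inhibition of sample wells plus 3 SD, cut at about 27% in these data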;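 note: 0% = acetylcholine EC80 with DMSO and 100% = DMSO without agonist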
* marks the source's active call; other numbers are inactive results; + = active, no number; ! = repeats disagree.

SMILES	M5 PAM	M4 PAM	M5 antag	M4 ag	M5 ag	CHRM4 antagonist
CC(OC(=O)c1cc2c(ccc3ccccc32)oc1=O)c1nc2ccccc2s1 (stereo not given)	-5.4	1.9	8.3	1.2	0.5	-6.0
COc1cc(C2c3cc4c(cc3C(O)C3COCC23)OCO4)cc(OC)c1OC (stereo not given)	11.7	3.4	14.3	0.4	6.6	-3.8
CCCCN(C)C(=O)c1ccc(CS(=O)(=O)c2ccccc2C)o1	2.3	17.8*	-2.9	3.1	-0.2	-13.0
CC(=O)Nc1ccccc1OCCCN1CCC(C(O)(c2ccccc2)c2ccccc2)CC1	-21.0	-11.4	-2.5	3.2	-5.5	6.7
O=C(Nc1nc(-c2ccccc2)c(-c2ccccc2)o1)c1ccc(F)cc1	34.1*	3.3	9.2	1.8	-1.1	-2.6
O=C(COc1ccccc1[N+](=O)[O-])c1ccccc1	-5.9	3.1	12.9	0.5	-2.2	1.9
CCCc1cc(=O)[nH]c(SCC(=O)Nc2cc(S(=O)(=O)N3CCOCC3)ccc2Cl)n1	5.9	-0.2	8.0	-0.2	1.1	4.3
CCC1CCCCN1CCCNC(=O)CSc1nc2nc(C)c(Cc3ccccc3Cl)c(C)n2n1 (stereo not given)	-10.3	-10.3	15.1	0.7	-10.8	31.4*
O=C(O)c1ccc(NC(=S)NC(=O)c2cccc(COc3ccccc3)c2)cc1	-5.1	-2.4	12.2	0.4	1.6	-8.7
CN1CCN(C(c2cccc(Cl)c2)c2ccccc2Cl)CC1 (stereo not given)	-18.4	-16.2	87.3*	3.2	-4.2	63.8*
CCOC(=O)/C=c1\s/c(=C(\C#N)C(=O)NC)n(-c2ccccc2)c1=O	22.8*	17.5	-12.3	1.3	-2.1	1.7
O=C(NCCc1ccccc1)c1ccc2c(c1)S(=O)(=O)c1cc(Cl)ccc1C2=O	-4.5	0.3	15.3	3.1	-0.5	2.1
CC(=O)N1CCN(C(=O)CCc2nc3ccccc3c(=O)[nH]2)CC1	5.5	10.9	-17.6	-0.2	-3.5	-8.0
O=C(Cc1cc(=O)[nH][nH]1)N/N=C/C(Cl)=C/c1ccccc1	-0.8	35.1*!	-0.3	0.2	-1.1	-3.5
O=C(Nc1ccc(-c2ccco2)cc1)C1CCCN(Cc2ccco2)C1 (stereo not given)	-4.2	-0.8	5.2	2.0	-2.3	9.2
CN1CCN(C(CNS(=O)(=O)c2ccc(Br)cc2)c2ccc3c(c2)OCO3)CC1 (stereo not given)	-33.5	0.4	27.0*	5.6	-10.2	-5.0
CSc1ccc(CN2CCC(Oc3ccc(C(=O)N4CCCC4)cc3)CC2)cc1	-7.5	-18.8	7.7	0.5	-8.9	29.3*
O=C(CC1C(=O)NCCN1Cc1c(F)cccc1Cl)NCCCOc1cccnc1 (stereo not given)	-3.8	8.2	9.0	0.7	-5.2	-4.4
Cn1cnc([N+](=O)[O-])c1S(=O)(=O)Oc1cccc2ccccc12	-1.9	0.4	13.1	4.0	-1.1	15.8
Cc1cccc(OCCCc2c(C)n[nH]c2C)c1	3.5	7.2	-1.6	4.3	3.8	1.5
O=C(NC1CCCCC1)C(c1ccc(-c2ccccc2)cc1)n1c(=O)c(-c2ccco2)nc2ccccc21 (stereo not given)	-0.1	15.4	-3.5	2.4	1.8	-3.9
CCN(C1CCCCC1)S(=O)(=O)c1ccc(S(=O)(=O)NCCc2ccncc2)cc1	-9.9	-9.3	-0.6	4.9	0.9	9.0
O=C(Cc1ccc(NC(=O)C2CCCN(C(=O)C3CCCCC3)C2)cc1)Nc1cccc(C(=O)N2CCCC2)c1 (stereo not given)	-5.1	17.4*	8.3	-1.8	1.3	-0.9
Cc1oc(C(C)(C)C)cc1C(=O)NCc1ccc2c(c1)OCO2	-0.2	1.9	9.1	1.6	0.7	-10.1
O=C1C=CC(=O)N1CCNc1ncc(C(F)(F)F)cc1Cl	5.4	-8.4	-7.4	4.9	-1.5	28.0*
SMILES	M5 PAM	M4 PAM	M5 antag	M4 ag	M5 ag	CHRM4 antagonist
COc1cccc(N=Nc2ccc3cccnc3c2O)c1	-18.8	-13.1	21.0	43.2*	42.4*	19.1
O=C(c1ccc(-c2nc3ccccc3s2)o1)N1CCN(c2ccccc2O)CC1	-17.5	-4.8	33.9*	9.2	-5.0	-0.6
CN1C(=O)CSC1=Nc1cccc(C(=O)O)c1	2.5	0.1	6.0	1.6	-3.5	3.8
Cc1nc2nc(SCC(=O)NCCCN3CCCC(C)C3)nn2c(C)c1Cc1ccccc1Cl (stereo not given)	-16.5	-12.1	19.6	0.4	-10.2	31.3*
COc1cc(/C=C/C(=O)O)cc(S(=O)(=O)Nc2cc(Cl)c(Cl)cc2Cl)c1OC	13.6	18.3	-11.3	0.3	-1.2	-11.3
CN(Cc1ccccc1)C(=O)c1cccc(NC(=O)Cc2ccc(NC(=O)C3CCCN(C(=O)C4CCCCC4)C3)cc2)c1 (stereo not given)	-8.5	-10.1	14.8	6.7	-3.0	14.7
COc1ccc(-c2nnn(CC(=O)N(CC(=O)NC3CCCC3)c3ccccc3F)n2)cc1OC	-0.2	-2.2	3.8	2.6	3.9	3.1
COc1ccc(-c2noc(CCC(=O)NCC3CCCO3)n2)cc1OC (stereo not given)	-4.3	-6.0	15.5	0.5	-4.4	27.2*
CN1CCN(CC/C=C2/c3ccccc3Sc3ccc(S(=O)(=O)N(C)C)cc32)CC1	-9.4	-6.3	-2.1	7.1	0.5	-2.7
CN1/C(=C\P(=O)(N(C)C)N(C)C)C(C)(C)c2ccccc21	-8.8	-2.5	33.7*	7.5	5.4	20.0
CC(=O)Nc1cncc(-c2cccc(C(=O)N3CCOCC3)c2)n1	1.1	7.0	-4.5	0.8	0.5	-9.4
CC(=O)Nc1ccc(-c2csc(Nc3cc(C)ccn3)n2)cc1	-1.2	1.9	-5.7	6.7	4.2	1.6
Cc1ccc(S(=O)c2ccc([N+](=O)[O-])c3nonc23)cc1 (stereo not given)	-3.1	-0.1	24.5	8.7	40.0*	14.7
O=C1CSC(=Nc2cccc(C(=O)O)c2)N1	-3.6	14.7*	7.1	1.1	5.6	-4.1
O=C(O)c1ccc(Cl)c(S(=O)(=O)N(Cc2ccccc2)c2ccccc2)c1	2.8	1.9	12.9	0.4	-1.4	9.4
O=C(Cc1ccc(Br)cc1)OCC(=O)c1ccc2c(c1)OCCO2	4.4	29.7*	-4.4	3.8	-5.7	-13.6
COC(=O)C[C@@H]1CC[C@H](NS(=O)(=O)c2ccccc2F)[C@@H](CO)O1	-5.0	5.4	9.9	1.7	-1.2	4.0
COc1ccc(C(C(=O)NC(C)(C)C)n2c(-c3ccc(-c4ccccc4)cc3)nc3ccccc32)cc1 (stereo not given)	-1.5	7.3	-2.3	-0.9	-4.3	-3.7

Assay outcomes from PubChem.
